Results gathered from unrelated publications.
Each line is one published result; the experiments were not run side by side.
DPP4: Dipeptidyl peptidase 4 (DPP4, Homo sapiens, UniProt P27487)
CYP2C9: Cytochrome P450 2C9 (CYP2C9, Homo sapiens, UniProt P11712)
SLC22A13: SLC22A13 (Homo sapiens, UniProt Q9Y226)

Compound	target	assay	test system	setting	IC50
CCCCNC(=O)N[C@H]1CSCc2cc(CSCCNC(=O)CN3CCN(CC(=O)O)CCN(CC(=O)O)CC3)cc(c2)CSC[C@@H](C(=O)O)NC(=O)[C@H](Cc2ccccc2)NC(=O)[C@H](CCC(N)=O)NC(=O)[C@H]([C@@H](C)O)NC(=O)[C@@H]2CCCN2C(=O)[C@@H]2CCCN2C1=O	Prolyl endopeptidase FAP (FAP, Homo sapiens, UniProt Q12884)	ligand displacement, radioligand			0.0317 µM
Cn1c(=O)cc(N2CCC(N)CC2)n(Cc2nc3ccccc3c(=O)n2-c2ccccc2)c1=O	DPP4	enzyme activity, inhibitor			> 100 µM
CC(=O)N[C@H]1Cc2ccc(cc2)OC/C=C/C[C@@H](C(=O)N[C@@H](CCCNC(=N)N)C(=O)c2nc3ccccc3s2)NC(=O)[C@H](CC(C)C)NC1=O	Hepatocyte growth factor activator serine protease (Homo sapiens, UniProt Q04756)	enzyme activity, inhibitor, fluorescence		with preincubation	0.053 µM
Cn1c(=O)cc(N2CCC(N)CC2)n(Cc2nc3ccccc3c(=O)n2-c2cccc(C(F)(F)F)c2)c1=O	DPP4	enzyme activity, inhibitor			58.1 µM
Cn1nc2c(=O)n(C3CC3)ccc2c1[C@](O)(c1cnc(C(F)(F)F)c(Cl)c1)C(F)(F)F	CYP2C9	enzyme activity, inhibitor	human, liver microsomes	pH 7.4	> 20 µM
Cc1ccc(-n2c(Cn3c(N4CCC(N)CC4)cc(=O)n(C)c3=O)nc3ccccc3c2=O)cc1	DPP4	enzyme activity, inhibitor			> 100 µM
Cn1c(=O)c2c(ncn2C)n(C)c1=O	SLC22A13	transporter uptake, inhibitor, radiometric		oocytes	> 2000 µM
Cn1c(=O)cc(N2CCC(N)CC2)n(Cc2nc3ccccc3c(=O)n2-c2ccc(F)cc2)c1=O	DPP4	enzyme activity, inhibitor			63.4 µM
N#C[C@@]12C[C@@H]1[C@@H](n1cnc3c(N[C@@H](C4CCC4)C4CC4)nc(I)nc31)[C@H](O)[C@@H]2O	CYP2C9	enzyme activity, inhibitor			8.64 µM
CN(C)c1ncnc2c1ncn2[C@@H]1O[C@H](CCl)[C@@H](NC(=O)[C@@H](CSC(c2ccccc2)c2ccccc2)NC(=O)OC(C)(C)C)[C@H]1O	Aminopeptidase N (ANPEP, Homo sapiens, UniProt P15144)	enzyme activity, inhibitor, fluorescence			> 100 µM
CC[C@@](N)(c1cnc(C(F)(F)F)c(Cl)c1)c1c2ncn(C3CC3)c(=O)c2nn1C	Cytochrome P450 2C8 (CYP2C8, Homo sapiens, UniProt P10632)	enzyme activity, inhibitor	human, liver microsomes	pH 7.4	> 20 µM
Cn1c(=O)cc(N2CCC(N)CC2)n(Cc2nc3ccc(Br)cc3c(=O)n2-c2ccc(F)cc2)c1=O	DPP4	enzyme activity, inhibitor			44.4 µM
CC1(CN)CCN(c2cnc3c(Sc4ccncc4Cl)n[nH]c3n2)CC1	Tyrosine-protein phosphatase non-receptor type 6 (PTPN6, Homo sapiens, UniProt P29350)	enzyme activity, inhibitor			> 100 µM
COc1cc(O)c2c(c1)C(=O)c1cc(C)cc(O)c1C2=O	CYP2C9	enzyme activity, inhibitor	human, liver microsomes	pH 7.4	7.44 µM
Nc1ncnc2c1ncn2[C@@H]1O[C@H](CO)[C@@H](O)[C@H]1O	SLC22A13	transporter uptake, inhibitor, radiometric		oocytes	> 5000 µM
